Measurements from ChEMBL document CHEMBL4622984, “Structure-Based Design of a Bromodomain and Extraterminal Domain (BET) Inhibitor Selective for the N-Terminal Bromodomains That Retains an Anti-inflammatory and Antiproliferative Phenotype” (J Med Chem, 2020).

Tests used:
[1] = molecular target: Bromodomain-containing protein 4 (Homo sapiens, UniProt O60885, Y97A); experiment: Displacement of Alexa Fluor 647 labelled I-BET762 from N-terminal His6-tagged human BRD4 BD2 (1 to 477 residues)/BD1 Y97A mutant expressed in Escherichia coli after 1 hr by TR-FRET assay
[2] = molecular target: Bromodomain-containing protein 4 (Homo sapiens, UniProt O60885, Y390A); experiment: Displacement of Alexa Fluor 647 labelled I-BET762 from N-terminal His6-tagged human BRD4 BD1 (1 to 477 residues)/BD2 Y390A mutant expressed in Escherichia coli after 1 hr by TR-FRET assay
[3] = molecular target: T1, Bromodomain-containing protein 3 (Homo sapiens, UniProt Q15059); experiment: Binding affinity to BRD3 BD2 (unknown origin) by isothermal titration calorimetric method
[4] = molecular target: T1, Bromodomain-containing protein 3; experiment: Binding affinity to BRD3 BD1 (unknown origin) by isothermal titration calorimetric method
[5] = molecular target: T2, Bromodomain-containing protein 2 (Homo sapiens, UniProt P25440); experiment: Binding affinity to BRD2 BD1 (unknown origin) by isothermal titration calorimetric method
[6] = molecular target: T2, Bromodomain-containing protein 2; experiment: Binding affinity to BRD2 BD2 (unknown origin) by isothermal titration calorimetric method
Blood [7] = experiment: Antiinflammatory activity in human whole blood assessed as reduction in LPS-induced MCP1 production preincubated for 30 mins followed by LPS challenge and measured after overnight incubation by mesoscale assay; type: functional, tissue-based
PBMC [8] = experiment: Antiinflammatory activity in human PBMC assessed as reduction in LPS-induced IL-6 production incubated for 18 to 24 hrs by mesoscale assay; type: functional, cell-based
MV4-11 = experiment: Growth inhibition of human MV4-11 cells incubated for 72 hrs by Cell-titre glo assay; type: functional, cell-based; conditions: MV4-11, 72 h
[9] = molecular target: Bromodomain testis-specific protein (Homo sapiens, UniProt Q58F21, Y309A); experiment: Displacement of Alexa Fluor 647 labelled I-BET762 from N-terminal His6-tagged human BRDT BD1 (1 to 397 residues)/BD2 Y309A mutant expressed in Escherichia coli after 1 hr by TR-FRET assay
PBMC [10] = experiment: Antiinflammatory activity in human PBMC assessed as reduction in LPS-induced MCP1 production incubated for 18 to 24 hrs by mesoscale assay; type: functional, cell-based
Blood [11] = experiment: Antiinflammatory activity in human whole blood assessed as reduction in LPS-induced IL-6 production preincubated for 30 mins followed by LPS challenge and measured after overnight incubation by mesoscale assay; type: functional, tissue-based
[12] = molecular target: Bromodomain-containing protein 3 (Homo sapiens, UniProt Q15059, Y73A); experiment: Displacement of Alexa Fluor 647 labelled I-BET762 from N-terminal His6-tagged human BRD3 BD2 (1 to 435 residues)/BD1 Y73A mutant expressed in Escherichia coli after 1 hr by TR-FRET assay
In short: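 Single-mutant tandem bromodomain constructs (Tyr→Ala in the other domain), N-terminal 6His, expressed in E. coli. Compounds were titrated from 10 mM DMSO stocks. Protein at 10 nM in 50 mM HEPES, 50 mM NaCl, 1 mM CHAPS, pH 7.4 with Alexa Fluor 647–I-BET762 tracer at 50 nM (200 nM for BRDT Y66A). Plates were equilibrated 1 h at rt in the dark, then 1.5 nM Eu-anti-6His was added.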

[13] = molecular target: Bromodomain-containing protein 3 (Homo sapiens, UniProt Q15059, Y348A); experiment: Displacement of Alexa Fluor 647 labelled I-BET762 from N-terminal His6-tagged human BRD3 BD1 (1 to 435 residues)/BD2 Y348A mutant expressed in Escherichia coli after 1 hr by TR-FRET assay
[14] = molecular target: Bromodomain testis-specific protein (Homo sapiens, UniProt Q58F21, Y66A); experiment: Displacement of Alexa Fluor 647 labelled I-BET762 from N-terminal His6-tagged human BRDT BD2 (1 to 397 residues)/BD1 Y66A mutant expressed in Escherichia coli after 1 hr by TR-FRET assay
[15] = AUCinfinity in CD1 mouse at 10 mg/kg, ip measured up to 12 hrs by reverse-phase LC-MS/MS analysis; type: ADME, organism-based; parameters: dose 10 mg/kg, time infinity, route intraperitoneal; conditions: in vivo
In short: (§1)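 Three male CD1 mice (30–33 g) given a single ip dose of 10 mg/kg, formulated at 2 mg/mL in 10% Kleptose in saline at pH 5 and dosed at 5 mL/kg. Serial tail-vein blood (ca. 20 µL) was taken up to 12 h, with a terminal cardiac sample at 24 h. Blood was diluted 1:1 with water, extracted by acetonitrile protein precipitation with internal standard, and quantified by reverse-phase LC-MS/MS (positive ion) against standards in control blood. Values are mean of n = 3.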

[16] = Terminal half life in CD1 mouse at 10 mg/kg, ip measured after 7 to 24 hrs by reverse-phase LC-MS/MS analysis; type: ADME, organism-based; conditions: in vivo, read-out: beta t1/2 (converted); in short: as §1
[17] = Tmax in CD1 mouse at 10 mg/kg, ip measured up to 12 hrs by reverse-phase LC-MS/MS analysis; type: ADME, organism-based; conditions: in vivo; in short: as §1
[18] = Elimination half life in CD1 mouse at 10 mg/kg, ip measured up to 7 hrs by reverse-phase LC-MS/MS analysis; type: ADME, organism-based; conditions: in vivo, read-out: beta t1/2 (converted); in short: as §1
[19] = molecular target: Bromodomain-containing protein 2 (Homo sapiens, UniProt P25440, Y386A); experiment: Displacement of Alexa Fluor 647 labelled I-BET762 from N-terminal His6-tagged human BRD2 BD1 (1 to 473 residues)/BD2 Y386A mutant expressed in Escherichia coli after 1 hr by TR-FRET assay
[20] = Unbound fraction in CD1 mouse blood at 200 to 1000 ng/ml incubated for 4 hrs by LC-MS/MS-based rapid equilibrium dialysis method; type: ADME, tissue-based
[21] = molecular target: Bromodomain-containing protein 2 (Homo sapiens, UniProt P25440, Y113A); experiment: Displacement of Alexa Fluor 647 labelled I-BET762 from N-terminal His6-tagged human BRD2 BD2 (1 to 473 residues)/BD1 Y113A mutant expressed in Escherichia coli after 1 hr by TR-FRET assay
[22] = Cmax in CD1 mouse at 10 mg/kg, ip measured up to 12 hrs by reverse-phase LC-MS/MS analysis; type: ADME, organism-based; parameters: dose 10 mg/kg, route intraperitoneal; conditions: in vivo; in short: as §1
Homo sapiens [23] = species on record: Homo sapiens; experiment: Selectivity index, difference between pIC50 for N-terminal His6-tagged human BRDT BD1 (1 to 397 residues)/ BD2 Y309A mutant expressed in Escherichia coli to pIC50 for N-terminal His6-tagged human BRDT BD2 (1 to 397 residues)/BD1 Y66A mutant expressed in Escherichia coli
Homo sapiens [24] = species on record: Homo sapiens; experiment: Selectivity index, difference between pIC50 for N-terminal His6-tagged human BRD2 BD1 (1 to 473 residues)/ BD2 Y386A mutant expressed in Escherichia coli to pIC50 for N-terminal His6-tagged human BRD2 BD2 (1 to 473 residues)/BD1 Y113A mutant expressed in Escherichia coli
Homo sapiens [25] = species on record: Homo sapiens; experiment: Selectivity index, difference between pIC50 for N-terminal His6-tagged human BRD3 BD1 (1 to 435 residues)/BD2 Y348A mutant expressed in Escherichia coli to pIC50 for N-terminal His6-tagged human BRD3 BD2 (1 to 435 residues)/BD1 Y73A mutant expressed in Escherichia coli

Chain of Bromodomain-containing protein 3 (Homo sapiens, UniProt Q15059, Y73A) (Q15059 2-726 Y73A limits assumed): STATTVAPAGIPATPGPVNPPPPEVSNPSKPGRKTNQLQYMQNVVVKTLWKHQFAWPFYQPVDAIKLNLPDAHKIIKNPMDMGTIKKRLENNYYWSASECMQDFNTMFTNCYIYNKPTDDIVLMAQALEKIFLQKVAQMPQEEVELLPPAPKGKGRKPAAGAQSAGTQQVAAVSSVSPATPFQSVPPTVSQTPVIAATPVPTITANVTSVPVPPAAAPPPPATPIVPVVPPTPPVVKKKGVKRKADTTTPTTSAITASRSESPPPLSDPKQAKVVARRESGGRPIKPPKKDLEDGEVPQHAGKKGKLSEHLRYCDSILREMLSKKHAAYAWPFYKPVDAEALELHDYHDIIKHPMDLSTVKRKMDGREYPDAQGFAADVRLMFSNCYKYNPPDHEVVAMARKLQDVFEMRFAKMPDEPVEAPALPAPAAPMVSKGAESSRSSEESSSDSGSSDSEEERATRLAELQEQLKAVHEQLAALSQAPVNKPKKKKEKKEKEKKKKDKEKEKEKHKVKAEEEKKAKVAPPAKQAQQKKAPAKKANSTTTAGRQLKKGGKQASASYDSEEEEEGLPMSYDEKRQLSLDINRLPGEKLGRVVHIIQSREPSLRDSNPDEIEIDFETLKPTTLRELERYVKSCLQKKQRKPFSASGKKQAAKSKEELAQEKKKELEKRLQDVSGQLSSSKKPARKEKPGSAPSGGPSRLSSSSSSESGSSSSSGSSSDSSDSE
Chain of Bromodomain-containing protein 3 (Homo sapiens, UniProt Q15059, Y348A) (Q15059 2-726 Y348A limits assumed): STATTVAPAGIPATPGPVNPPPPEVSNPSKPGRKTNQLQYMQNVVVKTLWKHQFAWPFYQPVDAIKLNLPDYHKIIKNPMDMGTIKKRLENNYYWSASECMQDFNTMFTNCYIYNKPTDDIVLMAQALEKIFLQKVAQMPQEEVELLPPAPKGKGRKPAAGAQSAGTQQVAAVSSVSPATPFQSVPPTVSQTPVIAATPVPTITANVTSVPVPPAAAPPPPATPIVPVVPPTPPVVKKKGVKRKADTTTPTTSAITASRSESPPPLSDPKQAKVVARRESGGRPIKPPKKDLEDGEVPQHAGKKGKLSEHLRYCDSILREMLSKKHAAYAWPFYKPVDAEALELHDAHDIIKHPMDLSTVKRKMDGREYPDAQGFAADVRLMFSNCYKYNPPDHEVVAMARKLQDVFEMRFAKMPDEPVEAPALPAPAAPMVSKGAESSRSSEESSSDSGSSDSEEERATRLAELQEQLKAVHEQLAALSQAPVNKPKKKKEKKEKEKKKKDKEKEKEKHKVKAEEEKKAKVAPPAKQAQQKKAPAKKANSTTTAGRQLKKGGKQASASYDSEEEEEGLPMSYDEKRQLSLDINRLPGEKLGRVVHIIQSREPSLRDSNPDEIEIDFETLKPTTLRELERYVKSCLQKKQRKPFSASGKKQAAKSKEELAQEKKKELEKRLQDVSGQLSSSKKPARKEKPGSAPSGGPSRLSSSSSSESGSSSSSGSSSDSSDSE
Chain of Bromodomain-containing protein 2 (Homo sapiens, UniProt P25440, Y113A) (P25440 whole entry Y113A, the tested form may be a part): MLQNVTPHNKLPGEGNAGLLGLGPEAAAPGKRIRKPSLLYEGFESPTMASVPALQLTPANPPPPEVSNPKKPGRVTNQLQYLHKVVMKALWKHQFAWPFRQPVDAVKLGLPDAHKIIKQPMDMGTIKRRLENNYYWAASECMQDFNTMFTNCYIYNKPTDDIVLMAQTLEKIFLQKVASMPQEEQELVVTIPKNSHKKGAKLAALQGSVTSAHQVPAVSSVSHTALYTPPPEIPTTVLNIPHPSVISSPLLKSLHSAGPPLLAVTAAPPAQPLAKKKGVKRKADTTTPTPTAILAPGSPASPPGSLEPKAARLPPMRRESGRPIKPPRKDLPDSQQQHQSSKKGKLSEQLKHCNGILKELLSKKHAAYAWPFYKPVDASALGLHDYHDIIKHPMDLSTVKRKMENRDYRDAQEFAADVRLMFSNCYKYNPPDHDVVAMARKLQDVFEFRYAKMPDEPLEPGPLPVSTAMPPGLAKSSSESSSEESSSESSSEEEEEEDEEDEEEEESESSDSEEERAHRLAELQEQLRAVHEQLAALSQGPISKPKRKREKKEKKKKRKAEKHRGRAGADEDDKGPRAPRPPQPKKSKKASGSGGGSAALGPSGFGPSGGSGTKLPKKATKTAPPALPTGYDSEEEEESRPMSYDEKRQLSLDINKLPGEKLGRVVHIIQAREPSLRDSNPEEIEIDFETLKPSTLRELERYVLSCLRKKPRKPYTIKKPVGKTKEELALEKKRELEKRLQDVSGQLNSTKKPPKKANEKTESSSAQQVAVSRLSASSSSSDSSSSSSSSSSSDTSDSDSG
Chain of Bromodomain-containing protein 2 (Homo sapiens, UniProt P25440, Y386A) (P25440 whole entry Y386A, the tested form may be a part): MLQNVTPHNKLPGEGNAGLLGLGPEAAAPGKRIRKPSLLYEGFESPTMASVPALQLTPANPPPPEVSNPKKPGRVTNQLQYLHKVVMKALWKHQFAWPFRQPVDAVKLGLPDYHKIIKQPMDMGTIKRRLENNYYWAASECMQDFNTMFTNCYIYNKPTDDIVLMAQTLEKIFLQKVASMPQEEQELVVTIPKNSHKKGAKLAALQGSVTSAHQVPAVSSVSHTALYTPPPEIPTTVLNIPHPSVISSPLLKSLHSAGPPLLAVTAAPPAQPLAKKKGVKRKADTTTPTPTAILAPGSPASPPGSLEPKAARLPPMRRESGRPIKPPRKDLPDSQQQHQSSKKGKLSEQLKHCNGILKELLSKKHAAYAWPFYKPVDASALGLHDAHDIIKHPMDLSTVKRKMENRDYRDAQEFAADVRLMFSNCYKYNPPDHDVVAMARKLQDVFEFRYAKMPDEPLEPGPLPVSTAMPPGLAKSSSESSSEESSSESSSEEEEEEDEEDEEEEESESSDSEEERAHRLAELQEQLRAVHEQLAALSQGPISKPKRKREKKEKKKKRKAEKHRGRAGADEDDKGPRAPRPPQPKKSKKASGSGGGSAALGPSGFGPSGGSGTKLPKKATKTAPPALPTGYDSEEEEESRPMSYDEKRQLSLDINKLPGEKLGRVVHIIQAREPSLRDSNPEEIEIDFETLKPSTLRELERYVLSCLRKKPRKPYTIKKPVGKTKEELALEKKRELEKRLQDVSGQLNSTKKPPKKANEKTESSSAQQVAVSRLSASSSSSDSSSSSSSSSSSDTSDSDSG
T2 sequence (P25440 whole entry): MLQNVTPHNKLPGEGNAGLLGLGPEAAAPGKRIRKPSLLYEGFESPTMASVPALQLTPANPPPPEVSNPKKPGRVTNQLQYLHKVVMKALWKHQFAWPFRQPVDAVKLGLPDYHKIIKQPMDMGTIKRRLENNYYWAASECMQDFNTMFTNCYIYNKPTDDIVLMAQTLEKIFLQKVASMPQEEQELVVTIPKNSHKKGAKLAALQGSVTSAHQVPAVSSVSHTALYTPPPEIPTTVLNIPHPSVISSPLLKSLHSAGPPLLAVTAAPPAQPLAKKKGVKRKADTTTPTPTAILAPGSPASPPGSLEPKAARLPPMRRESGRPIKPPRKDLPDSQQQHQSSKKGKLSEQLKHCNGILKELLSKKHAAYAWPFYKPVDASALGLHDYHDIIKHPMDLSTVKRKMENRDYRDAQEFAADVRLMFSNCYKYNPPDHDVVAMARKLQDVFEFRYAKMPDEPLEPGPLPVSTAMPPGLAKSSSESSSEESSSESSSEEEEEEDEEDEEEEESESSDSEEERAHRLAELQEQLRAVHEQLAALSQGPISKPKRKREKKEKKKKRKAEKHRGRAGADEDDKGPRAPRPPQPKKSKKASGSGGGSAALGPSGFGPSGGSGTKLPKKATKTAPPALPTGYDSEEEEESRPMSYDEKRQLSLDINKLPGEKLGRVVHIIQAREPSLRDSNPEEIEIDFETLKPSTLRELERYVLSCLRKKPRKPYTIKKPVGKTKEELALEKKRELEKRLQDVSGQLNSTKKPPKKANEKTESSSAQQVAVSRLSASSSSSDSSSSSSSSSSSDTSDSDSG
T1 sequence (Q15059 whole entry): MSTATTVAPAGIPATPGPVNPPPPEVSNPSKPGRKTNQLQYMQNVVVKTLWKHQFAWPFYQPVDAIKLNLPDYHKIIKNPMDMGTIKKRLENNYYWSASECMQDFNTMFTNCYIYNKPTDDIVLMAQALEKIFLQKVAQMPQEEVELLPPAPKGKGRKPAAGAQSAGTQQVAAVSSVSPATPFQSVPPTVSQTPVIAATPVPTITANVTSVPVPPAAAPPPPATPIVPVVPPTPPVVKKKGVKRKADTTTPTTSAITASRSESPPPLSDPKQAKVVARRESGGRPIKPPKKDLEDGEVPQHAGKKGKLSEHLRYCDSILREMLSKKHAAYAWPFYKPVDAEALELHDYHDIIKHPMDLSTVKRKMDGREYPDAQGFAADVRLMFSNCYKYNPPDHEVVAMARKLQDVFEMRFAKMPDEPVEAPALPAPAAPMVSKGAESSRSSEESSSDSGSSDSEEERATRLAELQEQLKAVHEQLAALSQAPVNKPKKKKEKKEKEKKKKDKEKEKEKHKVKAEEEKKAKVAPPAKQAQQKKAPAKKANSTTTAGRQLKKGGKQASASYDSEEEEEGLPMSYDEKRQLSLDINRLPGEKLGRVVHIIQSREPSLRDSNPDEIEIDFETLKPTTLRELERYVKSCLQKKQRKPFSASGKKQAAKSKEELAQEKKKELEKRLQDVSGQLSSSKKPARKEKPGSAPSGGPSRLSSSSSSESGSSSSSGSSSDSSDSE

SMILES: Cc1noc(C)c1-c1cc2ncc3c(c2cc1O[C@H]1C[C@@H](N)C1)n(C(C)c1ccccn1)c(=O)n3C (stereo partly specified)
- IC50 [1]: 10 µM
- IC50 [2]: 251 nM

SMILES: CC(=O)NCCCOc1cc2c(cc1-c1c(C)noc1C)ncc1c2n(C(C)c2ccccn2)c(=O)n1C (stereo unspecified)
- IC50 [1]: 3.16 µM
- IC50 [2]: 794 nM

SMILES: Cc1noc(C)c1-c1cc2ncc3c(c2cc1OCCCO)n(C(C)c1ccccn1)c(=O)n3C (stereo unspecified)
- IC50 [1]: 6.31 µM
- IC50 [2]: 501 nM

SMILES: COc1cc2c(cc1-c1c(C)noc1C)ncc1c2n([C@H](C)c2ccccn2)c(=O)n1C
- IC50 [1]: 0.501 µM
- IC50 [2]: 50.1 nM

SMILES: Cc1noc(C)c1-c1cc2ncc3c(c2cc1O[C@H]1CCNC1)n(C(C)c1ccccn1)c(=O)n3C (mixture of isomers)
- IC50 [1]: > 50.1 µM
- IC50 [2]: 6310 nM

SMILES: Cc1noc(C)c1-c1cc2ncc3c(c2cc1OCC1CCNCC1)n(C(C)c1ccccn1)c(=O)n3C (stereo unspecified)
- IC50 [1]: 39.8 µM
- IC50 [2]: 794 nM

SMILES: CC(=O)NCCCCn1c2c(c3ccccc31)C(=O)NCC2
- Kd [3]: > 300 µM
- Kd [4]: 3.3 to 8.6 µM
- Kd [5]: 3.3 to 8.6 µM
- Kd [6]: > 300 µM

SMILES: Cc1noc(C)c1-c1cc2ncc3c(c2cc1OCCCN)n(C(C)c1ccccn1)c(=O)n3C (stereo unspecified)
- IC50 [1]: 15.8 µM
- IC50 [2]: 631 nM

SMILES: Cc1noc(C)c1-c1cc2ncc3c(c2cc1OCCCN(C)C)n([C@H](C)c1ccccn1)c(=O)n3C
- IC50 [1]: > 50.1 µM
- IC50 [2]: 1000 nM

SMILES: Cc1noc(C)c1-c1cc2ncc3c(c2cc1CC(=O)O)n(C(C)c1ccccn1)c(=O)n3C (stereo unspecified)
- IC50 [1]: > 50.1 µM
- IC50 [2]: > 50100 nM

SMILES: Cc1noc(C)c1-c1cc2ncc3c(c2cc1OCCN(C)C)n([C@H](C)c1ccccn1)c(=O)n3C
- IC50 [1]: > 50.1 µM
- IC50 [2]: 2000 nM

SMILES: Cc1noc(C)c1-c1cc2ncc3c(c2cc1C(=O)O)n(C(C)c1ccccn1)c(=O)n3C (stereo unspecified)
- IC50 [1]: > 50.1 µM
- IC50 [2]: 12600 nM

SMILES: Cc1noc(C)c1-c1cc2ncc3c(c2cc1O[C@@H]1CCNC1)n([C@H](C)c1ccccn1)c(=O)n3C
- IC50 [1]: 50.1 µM
- IC50 [2]: 1260 nM

SMILES: COc1cc2c(cc1-c1c(C)noc1C)ncc1[nH]c(=O)n([C@H](C)c3ccccn3)c12
- IC50 (Blood [7]): 200 nM
- IC50 (PBMC [8]): 126 nM
- IC50 (MV4-11): 100 nM
- IC50 [9]: 126 nM
- IC50 (PBMC [10]): 39.8 nM
- IC50 (Blood [11]): 1000 nM
- IC50 [12]: 79.4 nM
- IC50 [13]: 31.6 nM
- IC50 [14]: 1580 nM

SMILES: Cc1noc(C)c1-c1cc2ncc3c(c2cc1OC[C@@H]1CCNC1)n(C(C)c1ccccn1)c(=O)n3C (mixture of isomers)
- IC50 [1]: 31.6 µM
- IC50 [2]: 794 nM

SMILES: Cc1noc(C)c1-c1cc2ncc3c(c2cc1O[C@H]1C[C@H](N)C1)n(C(C)c1ccccn1)c(=O)n3C (stereo partly specified)
- IC50 [1]: 3.16 µM
- IC50 [2]: 79.4 nM

SMILES: COCc1nc2cnc3cc(-c4c(C)noc4C)c(OC[C@H]4CCNC4)cc3c2n1[C@H](C)c1ccccc1 [GSK778]
- AUC(0-inf) [15]: 3.34 µM·h
- half-life [16]: 492 min
- Tmax [17]: 15 to 30 min
- IC50 (MV4-11): 100 nM
- half-life [18]: 54 min
- IC50 [19]: 79.4 nM
- IC50 (Blood [11]): 251 nM
- fraction unbound at 4 h [20]: 0.08
- IC50 [12]: 1000 nM
- IC50 [21]: 3160 nM
- Cmax [22]: 2400 nM

SMILES: Cc1noc(C)c1-c1cc2ncc3c(c2cc1OC[C@H]1CCNC1)n(C(C)c1ccccn1)c(=O)n3C (mixture of isomers)
- IC50 [1]: 25.1 µM
- IC50 [2]: 501 nM

SMILES: Cc1noc(C)c1-c1cc2ncc3c(c2cc1OCCN)n(C(C)c1ccccn1)c(=O)n3C (stereo unspecified)
- IC50 [1]: 31.6 µM
- IC50 [2]: 1260 nM

SMILES: Cc1noc(C)c1-c1cc2ncc3c(c2cc1OCC(=O)O)n([C@H](C)c1ccccn1)c(=O)n3C
- IC50 [1]: 12.6 µM
- IC50 [2]: 2000 nM

SMILES: COCc1nc2cnc3cc(-c4c(C)noc4C)c(OC)cc3c2n1[C@H](C)c1ccccc1
- Selectivity Index (Homo sapiens [23]): 13
- IC50 [1]: 0.0398 µM
- IC50 [9]: 25.1 nM
- IC50 [19]: 12.6 nM
- Selectivity Index (Homo sapiens [24]): 3.2
- IC50 [12]: 15.8 nM
- IC50 [21]: 39.8 nM
- IC50 [2]: 10 nM
- Selectivity Index (Homo sapiens [25]): 1.6
- IC50 [13]: 10 nM
- IC50 [14]: 316 nM

SMILES: COc1ccc2c(c1)C(c1ccc(Cl)cc1)=N[C@@H](NC(=O)OCc1ccccc1)c1nnc(C)n1-2
- IC50 (Blood [7]): 200 nM
- IC50 (PBMC [8]): 316 nM
- IC50 (MV4-11): 200 nM
- IC50 (PBMC [10]): 50.1 nM
- IC50 (Blood [11]): 1580 nM

SMILES: CNCCCOc1cc2c(cc1-c1c(C)noc1C)ncc1c2n(C(C)c2ccccn2)c(=O)n1C (stereo unspecified)
- IC50 [1]: 25.1 µM
- IC50 [2]: 1000 nM
